Reference: ChEMBL document CHEMBL4715732, “4-Phenylureido/thioureido-substituted 2,2-dimethylchroman analogs of cromakalim bearing a bulky 'carbamate' moiety at the 6-position as potent inhibitors of glucose-sensitive insulin secretion” (Eur J Med Chem, 2016)

Experiments:
[1] = Residual glucose-induced insulin secretion in Wistar rat pancreatic islets at 10 uM incubated for 90 mins in presence of 16.7 mM glucose by radioimmunological assay relative to control; conditions: Pancreatic islet, 1.5 h
Aorta = experiment: Myorelaxant activity in aortic rings isolated from Wistar rat assessed as reduction in KCl-induced contractions measured after 60 mins in presence of 80 mM KCl by force-displacement transducer; assay type: functional, tissue-based; conditions: 1 h, in the assay text read “30 mM KCl” for “80 mM KCl”
Outline: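 Endothelium-free rat aorta rings were contracted with 30 mM or 80 mM K+, with 1 or 10 μM glibenclamide present for some 30 mM series. Agent was applied cumulatively. EC50 is the concentration giving 50% relaxation of the KCl-induced contraction, reported as mean ± SEM (n).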

[2] = Residual glucose-induced insulin secretion in Wistar rat pancreatic islets at 1 uM incubated for 90 mins in presence of 16.7 mM glucose by radioimmunological assay relative to control; conditions: Pancreatic islet, 1.5 h

Row | EC50 (Aorta) [µM] | SMILES | residual insulin secretion at 10 µM [1] [%] | residual insulin secretion at 1 µM [2] [%]
1 | 7.2 | CC(C)OC(=O)Nc1ccc2c(c1)C(NC(=S)Nc1ccc(C#N)cc1)CC(C)(C)O2 (stereo not given) | 14.8 | 86
2 | 12.1 | CC(C)OC(=O)Nc1ccc2c(c1)C(NC(=O)Nc1cccc(C#N)c1)CC(C)(C)O2 (racemic) | 12.7 | 50.5
3 | 9.4 | CC(C)(C)OC(=O)Nc1ccc2c(c1)C(NC(=O)Nc1ccc(Cl)cc1)CC(C)(C)O2 (racemic) | 36.4 | 86.1
4 | 18.7 | CC(C)(C)OC(=O)Nc1ccc2c(c1)C(NC(=O)Nc1cccc(Cl)c1)CC(C)(C)O2 (racemic) | 11 | 86.4
5 | 14.2 | CCOC(=O)Nc1ccc2c(c1)C(NC(=O)Nc1cccc(C#N)c1)CC(C)(C)O2 (racemic) | 5.9 | 81
6 | 6.5 | CC(C)(C)OC(=O)Nc1ccc2c(c1)C(NC(=O)Nc1ccc(C#N)cc1)CC(C)(C)O2 (racemic) | 5.8 | 53.4
7 | 16.9 | COC(=O)Nc1ccc2c(c1)C(NC(=O)Nc1cccc(C#N)c1)CC(C)(C)O2 (racemic) | 9.4 | 88.3
8 | 22.7 | CCOC(=O)Nc1ccc2c(c1)C(NC(=S)Nc1cccc(Cl)c1)CC(C)(C)O2 (racemic) | 21.5 | 73.7
9 | 5.6 | CC(C)OC(=O)Nc1ccc2c(c1)C(NC(=S)Nc1cccc(C#N)c1)CC(C)(C)O2 (racemic) | 14.2 | 79.3
10 | > 30 | COC(=O)Nc1ccc2c(c1)C(NC(=O)Nc1ccc(C#N)cc1)CC(C)(C)O2 (racemic) | 36.9 | 89.7
11 | 24.4 | COC(=O)Nc1ccc2c(c1)C(NC(=S)Nc1ccc(Cl)cc1)CC(C)(C)O2 (racemic) | 22.8 | 84.9
12 | > 30 | COC(=O)Nc1ccc2c(c1)C(NC(=O)Nc1ccc(Cl)cc1)CC(C)(C)O2 (racemic) | 53.7 | 92.7
13 | > 30 | CCOC(=O)Nc1ccc2c(c1)C(NC(=O)Nc1ccc(C#N)cc1)CC(C)(C)O2 (racemic) | 17.4 | 79.5
14 | 8.9 | CCOC(=O)Nc1ccc2c(c1)C(NC(=S)Nc1ccc(Cl)cc1)CC(C)(C)O2 (racemic) | 22 | 78.4
15 | 15.4 | COC(=O)Nc1ccc2c(c1)C(NC(=S)Nc1cccc(Cl)c1)CC(C)(C)O2 (racemic) | 26.1 | 84.2
16 | 13.1 | CCOC(=O)Nc1ccc2c(c1)C(NC(=O)Nc1cccc(Cl)c1)CC(C)(C)O2 (racemic) | 36.1 | 82.8
17 | 21.2 | CCOC(=O)Nc1ccc2c(c1)C(NC(=O)Nc1ccc(Cl)cc1)CC(C)(C)O2 (racemic) | 49.9 | 92.1
18 | 19.4 | CCOC(=O)Nc1ccc2c(c1)C(NC(=S)Nc1ccc(C#N)cc1)CC(C)(C)O2 (racemic) | 10.2 | 80.2
19 | 12.6 | CC(C)OC(=O)Nc1ccc2c(c1)C(NC(=O)Nc1cccc(Cl)c1)CC(C)(C)O2 (racemic) | 23.7 | 92
20 | 4.8 | COC(=O)Nc1ccc2c(c1)C(NC(=S)Nc1cccc(C#N)c1)CC(C)(C)O2 (racemic) | 29.3 | 85.1
21 | 46.2 | CC(C)OC(=O)Nc1ccc2c(c1)C(NC(=O)Nc1ccc(Cl)cc1)CC(C)(C)O2 (racemic) | 48.7 | 92.3
22 | 17.7 | CC(C)OC(=O)Nc1ccc2c(c1)C(NC(=O)Nc1ccc(C#N)cc1)CC(C)(C)O2 (racemic) | 14.1 | 80.7
23 | 12.3 | CCOC(=O)Nc1ccc2c(c1)C(NC(=S)Nc1cccc(C#N)c1)CC(C)(C)O2 (racemic) | 14.8 | 77.6
24 | > 30 | COC(=O)Nc1ccc2c(c1)C(NC(=S)Nc1ccc(C#N)cc1)CC(C)(C)O2 (racemic) | 27.8 | 93.8
25 | > 30 | COC(=O)Nc1ccc2c(c1)C(NC(=O)Nc1cccc(Cl)c1)CC(C)(C)O2 (racemic) | 35.7 | 92
26 | 10.4 | CC(C)OC(=O)Nc1ccc2c(c1)C(NC(=S)Nc1ccc(Cl)cc1)CC(C)(C)O2 (racemic) | 14.9 | 81.2
27 | 11 | CC(C)OC(=O)Nc1ccc2c(c1)C(NC(=S)Nc1cccc(Cl)c1)CC(C)(C)O2 (racemic) | 19.3 | 81.5
28 | – | CC1(C)Oc2ccc(C#N)cc2C(N2CCCC2=O)C1O (racemic) [CROMAKALIM] | 94.4 | 95.3
29 | – | CC1=Nc2ccc(Cl)cc2S(=O)(=O)N1 [DIAZOXIDE] | 80.8 | 91
